From ChEMBL document CHEMBL1159121, “Synthesis, in vitro structure-activity relationship, and in vivo studies of 2-arylthiazolidine-4-carboxylic acid amides as anticancer agents” (Bioorg Med Chem, 2010) come the findings set out here.

In data set [1] the target is T1, Lysophosphatidic acid receptor 1 (Homo sapiens, UniProt Q92633). Description: Agonist activity at LPA1 expressed in human chem1 cells assessed as intracellular calcium mobilization by FLIPR assay. It counts as functional, cell-based. An outline of the steps:
(§1)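 Chem-1 cells stably transfected with LPA1, LPA3 or LPA5, kept in DMEM/10% FBS; Fluo-4 NW loaded. Compound added as an eight-point fourfold serial dilution (top 10 μM), then incubated 10 min at 25 °C. Ca2+ flux read for 180 s on FLIPR, expressed as percentage activation.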
For orientation: Calcium assays in cells follow changes in intracellular calcium, usually with a dye or a luminescent sensor.

In data set [2] the target is T1, Lysophosphatidic acid receptor 1. The data set is described as follows: Antagonist activity at LPA1 expressed in human chem1 cells assessed as effect on intracellular calcium mobilization by FLIPR assay. The data set is classed as functional, cell-based. An outline of the steps: (§2)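 LPA1-, LPA3- or LPA5-transfected Chem-1 cells, Fluo-4 NW loaded, preincubated 10 min at 25 °C with compound. Dilution series was eight-point, fourfold, top final concentration 10 μM. […] FLIPR Ca2+ signal read for 180 s, percentage inhibition calculated; 50% inhibition was taken as antagonism.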

The target in data set [3] is T2, Lysophosphatidic acid receptor 3 (Homo sapiens) (UniProt Q9UBY5).
T2 sequence (whole entry): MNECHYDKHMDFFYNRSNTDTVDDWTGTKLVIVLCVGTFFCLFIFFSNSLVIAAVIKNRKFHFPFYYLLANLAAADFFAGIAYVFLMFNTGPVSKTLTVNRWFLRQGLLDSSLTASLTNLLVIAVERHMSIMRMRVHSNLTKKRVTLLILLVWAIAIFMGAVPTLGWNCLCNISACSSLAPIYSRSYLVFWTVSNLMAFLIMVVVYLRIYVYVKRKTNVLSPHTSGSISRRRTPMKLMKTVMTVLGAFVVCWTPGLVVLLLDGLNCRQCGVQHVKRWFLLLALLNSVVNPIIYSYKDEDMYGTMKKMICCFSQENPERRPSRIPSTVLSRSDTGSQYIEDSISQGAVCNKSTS
Description: Agonist activity at LPA3 expressed in human chem1 cells assessed as intracellular calcium mobilization by FLIPR assay. It counts as functional, cell-based. An outline of the steps: as §1

Data set [4] addresses Lysophosphatidic acid receptor 5 (Homo sapiens) (UniProt Q9H1C0). Description: Agonist activity at LPA5 expressed in human chem1 cells assessed as intracellular calcium mobilization by FLIPR assay. The data set is classed as functional, cell-based. An outline of the steps: as §1
The subject of data set [5] is A-375. The data set is described as follows: Antiproliferative activity against human A375 cells after 48 hrs by SRB assay. It counts as functional, cell-based. The settings on record: A-375, 48 h. The gist of the method: (§3)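 Melanoma lines and control fibroblasts grown at 37 °C, 5% CO2, then exposed to a wide concentration range for 48 h in round-bottom 96-well plates. Fixed with 10% TCA, stained with SRB, protein read at 560 nm. IC50 (50% growth inhibition versus untreated) obtained by nonlinear regression.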

Data set [6] can be described thus: Selectivity ratio of IC50 for human fibroblasts to IC50 for human melanoma cells. It counts as ADME. The settings on record: human fibroblasts and human melanoma cells, read-out: Ratio IC50.
The test system of data set [7] is A-375. The data set is described as follows: Inhibition of human A375 cells colony formation at 2 uM after 7 days by colony-formation assay. The data set is classed as functional, cell-based.
In data set [8] the test system is A-375. Description: Inhibition of human A375 cells colony formation at 100 uM after 7 days by colony-formation assay. It counts as functional, cell-based.
Data set [9] concerns the target T2, Lysophosphatidic acid receptor 3 (Homo sapiens). The data set is described as follows: Antagonist activity at LPA3 expressed in human chem1 cells assessed as effect on intracellular calcium mobilization by FLIPR assay. It counts as functional, cell-based. An outline of the steps:
as §2

In data set [10] the test system is A-375. The data set is described as follows: Cell cycle arrest in human A375 cells by assessed as increase in accumulation at subG1 phase […] by flow cytometry. It counts as functional, cell-based. (In general: A flow cytometer gives signals particle by particle.)
Data set [11] can be described thus: Antiproliferative activity against human WM164 cells after 48 hrs by SRB assay. The data set is classed as functional, cell-based. The settings on record: WM164, 48 h. An outline of the steps: as §3
The nature of data set [12]: Cytotoxicity against human fibroblasts after 48 hrs by SRB assay. The data set is classed as cell-based. Conditions: Fibroblast. The gist of the method:
as §3
A general note: In SRB staining, fixed cells bind dye roughly in proportion to their protein.

For data set [13], the system named is A-375. Description: Inhibition of human A375 cells colony formation at 20 uM after 7 days by colony-formation assay. It counts as functional.
In data set [14] the target is Lysophosphatidic acid receptor 5 (Homo sapiens) (UniProt Q9H1C0). The data set is described as follows: Antagonist activity at LPA5 expressed in human chem1 cells assessed as effect on intracellular calcium mobilization by FLIPR assay. It counts as functional, cell-based. An outline of the steps: as §2
Data set [15] concerns LNCaP. The data set is described as follows: Cell cycle arrest in human LNCAP cells by assessed as increase in accumulation at subG1 phase […] by flow cytometry. The data set is classed as functional, cell-based.
The nature of data set [16]: Antiproliferative activity against mouse B16-F1 cells after 48 hrs by SRB assay. The data set is classed as functional, cell-based. The settings on record: B16-F1, 48 h. An outline of the steps: as §3
A further data set relates to PC-3. The data set is described as follows: Antiproliferative activity against human PC3 cells after 96 hrs by SRB assay. The data set is classed as functional, cell-based. Conditions: PC-3, 96 h.
The test system of data set [17] is RH7777. Description: Cytotoxicity against rat RH7777 cells after 96 hrs by SRB assay. The data set is classed as cell-based. Conditions: RH7777, 96 h. An outline of the steps: (§4)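 Prostate lines in RPMI1640/10% FBS; RH7777 in DMEM/10% FBS. Cells TCA-fixed, stained with 0.4% SRB, absorbance read at 540 nm. IC50 from nonlinear regression of % survival against concentration.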

For a further data set, the system named is PPC-1. Description: Antiproliferative activity against human PPC1 cells after 96 hrs by SRB assay. The data set is classed as functional, cell-based. Conditions: PPC-1, 96 h. The gist of the method:
as §4

In data set [18] the test system is LNCaP. The data set is described as follows: Antiproliferative activity against human LNCAP cells after 96 hrs by SRB assay. The data set is classed as functional, cell-based. An outline of the steps: as §4
The next data set deals with DU-145. The data set is described as follows: Antiproliferative activity against human DU145 cells after 96 hrs by SRB assay. Conditions: DU-145, 96 h. It counts as functional, cell-based. An outline of the steps: as §4
In data set [19] the test system is RH7777. Description: Selectivity ratio of IC50 for rat RH7777 cells to IC50 for human prostate cancer cells. The gist of the method: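 Ratio of RH7777 IC50 to the mean IC50 over four prostate lines (DU 145, PC-3, LNCaP, PPC-1). Prostate lines grown in RPMI1640/10% FBS and RH7777 in DMEM/10% FBS. Read by SRB (0.4%) at 540 nm; IC50 by nonlinear regression.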

Activity calls are given as the source filed them. No cut-off for these calls is given here.

T1 sequence (Q92633 whole entry): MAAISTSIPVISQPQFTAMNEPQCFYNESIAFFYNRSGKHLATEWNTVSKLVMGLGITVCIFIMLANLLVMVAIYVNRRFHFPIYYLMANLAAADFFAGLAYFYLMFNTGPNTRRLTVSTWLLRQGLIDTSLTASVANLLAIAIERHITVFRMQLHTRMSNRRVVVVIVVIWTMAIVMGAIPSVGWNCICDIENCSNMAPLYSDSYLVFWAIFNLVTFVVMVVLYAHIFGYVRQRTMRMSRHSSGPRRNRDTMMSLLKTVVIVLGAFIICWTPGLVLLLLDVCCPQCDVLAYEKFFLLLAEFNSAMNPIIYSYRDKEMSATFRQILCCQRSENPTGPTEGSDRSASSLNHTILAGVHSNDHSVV
Sequence of Lysophosphatidic acid receptor 5 (Homo sapiens) (Q9H1C0 whole entry): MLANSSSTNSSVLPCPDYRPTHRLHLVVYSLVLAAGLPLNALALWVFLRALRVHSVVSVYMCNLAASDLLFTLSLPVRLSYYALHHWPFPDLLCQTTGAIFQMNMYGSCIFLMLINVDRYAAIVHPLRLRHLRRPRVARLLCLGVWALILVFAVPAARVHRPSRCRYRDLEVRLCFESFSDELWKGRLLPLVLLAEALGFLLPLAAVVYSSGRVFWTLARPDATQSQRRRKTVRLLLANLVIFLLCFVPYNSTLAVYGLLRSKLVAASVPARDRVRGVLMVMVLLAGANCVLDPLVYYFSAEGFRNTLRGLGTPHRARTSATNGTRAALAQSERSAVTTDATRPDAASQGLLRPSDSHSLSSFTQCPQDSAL

Usually EC50 stands for the concentration giving half of the maximal effect. As to `CCCCCCCC/C=C\CCCCCCCC(=O)OC[C@@H](O)COP(=O)(O)O` [LYSOPHOSPHATIDIC ACID], in [1], the concentration for a half-maximal effect (EC50) amounted to 0.031 µM.

For orientation: IC50 means the concentration at which inhibition is half-maximal. With `Cc1noc(-c2ccc(CSCCC(=O)O)cc2)c1NC(=O)OC(C)c1ccccc1Cl` (stereo not drawn), the result in data set [1], in data set [3] and in data set [4] was inactive. The concentration for half-maximal inhibition (IC50) in data set [2] amounted to 0.046 µM.

As to `CCCCCCCCCCCCCCCCNC(=O)[C@@H]1CSC(c2cc(OC)c(OC)c(OC)c2)N1` (mixture of isomers), the IC50 with A-375 [5] stood at 1.4 µM; in [11], 0.7 µM; in data set [12], 2.4 µM; in data set [16] it was 1.6 µM. The selectivity ratio in [6] is 2. Besides, the outcome in the data set with A-375 [7], in the data set with A-375 [8] and with A-375 [13] was Active. The result in [1], in data set [9], in data set [2], in data set [3], in [14] and in [4] was inactive. Also, the Activity result in the data set with A-375 [10] and in the data set with LNCaP [15] was “Dose-dependent effect” each time.

Turning to `CCCCCCCCCCCCCCCCNC(=O)[C@@H]1CSC(c2ccccc2NC(C)=O)N1` (mixture of isomers), the IC50 in the data set with PC-3 is 2.7 µM; with A-375 [5], 9.3 µM; in the data set with RH7777 [17] it was 13.2 µM; in the data set with PPC-1, 1.5 µM; in [11] it was 3.9 µM; in data set [12], 27.8 µM. The results for the IC50 (in the data set on LNCaP [18]; in the data set on DU-145; in data set [16]) were 3.3 µM, 4.6 µM and 8 µM, respectively. In addition, the selectivity ratio in data set [6] came out at 3.9. Besides, the “Ratio IC50” value in the data set on RH7777 [19] came out at 4.4.

`CCCCCCCCCCCCCCCCNC[C@@H]1CSC(c2ccccc2)N1` (mixture of isomers): the IC50 was found to be 3.4 µM with PC-3; 13 µM in the data set on A-375 [5]; 6.2 µM in the data set with RH7777 [17]; 2.5 µM in the data set with PPC-1; 4.9 µM in data set [11]; 60 µM in data set [12]. The figures for the 50% inhibitory concentration (IC50) (with LNCaP [18]; in the data set with DU-145; in [16]) were 3.9 µM, 3.1 µM and 4.7 µM, respectively. The selectivity ratio in [6] amounted to 8. Besides, in the data set on RH7777 [19], the “Ratio IC50” value was 1.9.
